According to ChEMBL document CHEMBL5712088, “Pharmacological inhibition of G9a/GLP restores cognition and reduces oxidative stress, neuroinflammation and β-Amyloid plaques in an early-onset Alzheimer's disease mouse model” (2019):
Active and inactive are the calls of the source.

Columns and labels:
[1] = test system: Mus musculus; assay: Neuroprotective activity in 5XFAD mouse assessed as reduction in GFAP protein level by measuring fluorescence intensity at 5 mg/kg/day, po for 4 weeks by immunostaining analysis; type: functional, organism-based
[2] = test system: Mus musculus; assay: Anti-neuro inflammatory activity in 5XFAD mouse assessed as reduction in Il-6 mRNA expression at 5 mg/kg/day, po for 4 weeks by RT-PCR analysis; type: functional, organism-based
Method in brief: (§1)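 Male 5XFAD mice, 8 months old, given 5 mg/kg/day in drinking water with 1,8% 2-hydroxypropyl-β-cyclodextrin for 4 weeks. Hippocampus collected one day after behavioural testing. Trizol RNA, 2 μg reverse-transcribed, TaqMan qPCR with 18 ng cDNA per reaction. ΔΔCt normalized to housekeeping gene. n = 4-6 (Hmox1: 3-6) per group. One-way ANOVA with Dunnett.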

[3] = test system: Mus musculus; assay: Neuroprotective activity in 5XFAD mouse assessed as number of beta-amyloid plaques at 5 mg/kg/day, po for 4 weeks relative to control; type: functional
Method in brief: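 Male 5XFAD mice, 8 months old, received 5 mg/kg/day in drinking water for 4 weeks. 30 μm brain sections rehydrated in PBS, then stained with 0.3% Thioflavin-S for 20 min at room temperature in the dark.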

[4] = test system: Mus musculus; assay: Neuroprotective activity in 5XFAD mouse assessed as increase in vertical activity by measuring number of rearings at 5 mg/kg/day, po for 4 weeks by open field test (reference value: 9.9+/-0.66); type: functional
[5] = test system: Mus musculus; assay: Anti-neuro inflammatory activity in 5XFAD mouse assessed as Cxcl10 mRNA expression at 5 mg/kg/day, po for 4 weeks by RT-PCR analysis; type: functional, organism-based; method in brief: as §1
[6] = test system: Mus musculus; assay: Neuroprotective activity in 5XFAD mouse assessed as distance in zone-periphery at 5 mg/kg/day, po for 4 weeks by open field test (reference value: 1450.05+/-133.56 cm); type: functional
[7] = test system: Mus musculus; assay: Neuroprotective activity in 5XFAD mouse assessed as Ngf gene expression at 5 mg/kg/day, po for 4 weeks by RT-PCR analysis; type: functional, organism-based; method in brief: as §1
[8] = test system: Mus musculus; assay: Neuroprotective activity in 5XFAD mouse assessed as increase in Hmox1 gene expression level at 5 mg/kg/day, po for 4 weeks by RT-PCR analysis; type: functional, organism-based; method in brief: as §1
[9] = test system: Mus musculus; assay: Neuroprotective activity in 5XFAD mouse assessed as no change in IBA1 protein level at 5 mg/kg/day, po for 4 weeks by immunostaining analysis; type: functional, organism-based
[10] = test system: Mus musculus; assay: Neuroprotective activity in 5XFAD mouse assessed as increase in postsynaptic density protein 95 level at 5 mg/kg/day, po for 4 weeks by Western blot analysis; type: functional, organism-based
Method in brief: (§2)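 Hippocampal lysates, with protease and phosphatase inhibitors, from 8-month-old male 5XFAD mice after 4 weeks at 5 mg/kg/day in drinking water. 15 μg protein resolved on 8-12% SDS-PAGE and blotted to PVDF. Blocked 1 h, primary antibody overnight at 4°C, HRP secondary, ECL detection. Values expressed as % of Wt control. n = 4 per group.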

[11] = test system: Mus musculus; assay: Anti-neuro inflammatory activity in 5XFAD mouse assessed as reduction in TNF-alpha mRNA expression at 5 mg/kg/day, po for 4 weeks by RT-PCR analysis; type: functional, organism-based; method in brief: as §1
[12] = test system: Mus musculus; assay: Neuroprotective activity in 5XFAD mouse assessed as increase in BDNF protein level at 5 mg/kg/day, po for 4 weeks by Western blot analysis; type: functional, organism-based; method in brief: as §2
[13] = test system: Mus musculus; assay: Neuroprotective activity in 5XFAD mouse assessed as urinations at 5 mg/kg/day, po for 4 weeks by open field test (reference value: 0); type: functional
[14] = test system: Mus musculus; assay: Neuroprotective activity in 5XFAD mouse assessed as defecations at 5 mg/kg/day, po for 4 weeks by open field test (reference value: 0.80+/-0.20 No_Unit); type: functional
[15] = test system: Mus musculus; assay: Neuroprotective activity in 5XFAD mouse model assessed as reduced cognitive deficit in long term memory at 5 mg/kg/day, po for 4 weeks by novel object recognition test; type: functional, organism-based
Method in brief: (§3)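 8-month-old male 5XFAD mice after 4 weeks of 5 mg/kg/day in drinking water. Two-arm 90° maze, habituated 10 min/day for 3 days. 10 min acquisition with two identical objects, then one object replaced after 2 h (short-term) or 24 h (long-term). DI = (TN−TO)/(TN+TO), exploration ≤2 cm. Objects counterbalanced.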

[16] = test system: Mus musculus; assay: Neuroprotective activity in 5XFAD mouse assessed as distance in zone-center at 5 mg/kg/day, po for 4 weeks by open field test (reference value: 87.64+/-8.21 cm); type: functional
[17] = test system: Mus musculus; assay: Neuroprotective activity in 5XFAD mouse assessed as restoration of locomotor activity at 5 mg/kg/day, po for 4 weeks by open field test (reference value: 1672.36+/-68.84 cm); type: functional
[18] = test system: Mus musculus; assay: Antioxidant activity in 5XFAD mouse hippocampus assessed as decrease in ROS level at 5 mg/kg/day, po for 4 weeks; type: functional, organism-based
Method in brief: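 Hippocampal homogenates from 8-month-old male 5XFAD mice after 4 weeks of 5 mg/kg/day in drinking water (cyclodextrin vehicle). H2O2 concentration measured with a hydrogen peroxide assay kit as an oxidative stress index. n = 3 per group, mean ± SEM.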

[19] = test system: Mus musculus; assay: Neuroprotective activity in 5XFAD mouse assessed as increase in synaptophysin protein level at 5 mg/kg/day, po for 4 weeks by Western blot analysis; type: functional, organism-based; method in brief: as §2
[20] = test system: Mus musculus; assay: Neuroprotective activity in 5XFAD mouse assessed as Vgf gene expression at 5 mg/kg/day, po for 4 weeks by RT-PCR analysis; type: functional, organism-based; method in brief: as §1
[21] = test system: Mus musculus; assay: Neuroprotective activity in 5XFAD mouse assessed as increase in grooming at 5 mg/kg/day, po for 4 weeks by open field test (reference value: 1.2+/-0.25); type: functional
[22] = test system: Mus musculus; assay: Neuroprotective activity in cognitive impairment of 5XFAD mouse model assessed as increase in discrimination index at 5 mg/kg/day, po for 4 weeks by novel object location test; type: functional, organism-based
Method in brief: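 Object location task in 8-month-old male 5XFAD mice after 4 weeks of 5 mg/kg/day in drinking water. Sessions video-recorded from above. Time sniffing the relocated object (TN) versus the object in the familiar location (TO) was scored. DI = (TN-TO)/(TN+TO).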

[23] = test system: Mus musculus; assay: Antialzheimer activity in 5XFAD mouse model assessed as reduction of 5-mC global level in DNA at 5 mg/kg/day, po for 4 weeks; type: functional, organism-based
Method in brief: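 8-month-old male 5XFAD mice dosed 5 mg/kg/day via drinking water (1,8% hydroxypropyl-β-cyclodextrin vehicle), 4 weeks. Hippocampal DNA assayed for global 5-mC or 5-hmC by antibody-based ELISA-like colorimetric kit, absorbance 450 nm. Quantified against a standard curve of five control DNA dilutions (0.5–10 ng). n = 4 per group.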

[24] = test system: Mus musculus; assay: Neuroprotective activity in 5XFAD mouse assessed as no change in Mcp1 mRNA expression at 5 mg/kg/day, po for 4 weeks by RT-PCR analysis; type: functional, organism-based; method in brief: as §1
[25] = test system: Mus musculus; assay: Neuroprotective activity in 5XFAD mouse model assessed as reduced cognitive deficit in short term memory at 5 mg/kg/day, po for 4 weeks by novel object recognition test; type: functional, organism-based; method in brief: as §3
[26] = test system: Mus musculus; assay: Neuroprotective activity in 5XFAD mouse assessed as reduction in H3K9me2 level at 5 mg/kg/day, po for 4 weeks by Western blot analysis; type: functional, organism-based; method in brief: as §2
[27] = test system: Mus musculus; assay: Neuroprotective activity in 5XFAD mouse assessed as increase in SOD1 protein level at 5 mg/kg/day, po for 4 weeks by Western blot analysis; type: functional, organism-based; method in brief: as §2
[28] = test system: Mus musculus; assay: Neuroprotective activity in 5XFAD mouse assessed as increase in NRF2 protein level at 5 mg/kg/day, po for 4 weeks by Western blot analysis; type: functional, organism-based; method in brief: as §2
[29] = test system: Mus musculus; assay: Neuroprotective activity in 5XFAD mouse assessed as increase in GPX1 protein level at 5 mg/kg/day, po for 4 weeks by Western blot analysis; type: functional, organism-based; method in brief: as §2
[30] = test system: Mus musculus; assay: Antialzheimer activity in 5XFAD mouse model assessed as increase in 5-hmC global level in DNA at 5 mg/kg/day, po for 4 weeks

Measured: Activity

COc1cc2c(NC3CCN(C(C)C)CC3)nc(N3CCC(F)(F)CC3)nc2cc1OCCCN1CCCC1
92.74 cm: [16]
14.29: [4]
1623.83 cm: [6]
45%: [3]
inactive: [5] | [9] | [24]
0.86: [14]
2030.46 cm: [17]
0: [13]
3.71: [21]
active: all other assays above
